These results are taken from ChEMBL document CHEMBL1157391, “Apratoxin E, a cytotoxic peptolide from a guamanian collection of the marine cyanobacterium Lyngbya bouillonii” (J Nat Prod, 2008).

Assay type in all cases: functional, cell-based
One experiment relates to HeLa. In words: Antiproliferative activity against human HeLa cells after 48 hrs by MTT assay. In outline: (§1)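 Cells grown in high-glucose DMEM with 10% FBS at 37 °C under humidified 5% CO2. Seeded in 96-well plates at 10 000 (HT29), 3000 (HeLa) or 5000 (U2OS) cells per well. Treated 24 h later with a concentration series; solvent controls were 1% EtOH or 1% DMSO. Viability read by MTT after 48 h incubation.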

For the next experiment, the system named is U2OS. In words: Antiproliferative activity against human U2OS cells after 48 hrs by MTT assay. In outline:
as §1
(Formazan colour is commonly taken as a measure of viable cells.)

A further experiment concerns HT-29. In words: Antiproliferative activity against human HT29 cells after 48 hrs by MTT assay. The conditions noted are these: HT-29, 48 h. The essentials: as §1

SMILES strings stand for the structures. *1 amine or outer side, *2 acyl side, *3 side chain or, on linkers, in order; H or OH if unused. Where a SMILES comes first, the peptide text is derived from it. Bridges are numbered along the chain shown (N, C = ends). Roman numbers before positions name the chains, in order. [ ]: non-standard residue; d: D form. Actinocin(1to9) = Cc1c2oc3c(C)ccc(C(=O)[*:2])c3nc-2c(C(=O)[*:1])c(N)c1=O; NMeV = CN[C@H](C(=O)O)C(C)C; Sar = CNCC(=O)O

A word on the IC50: it is the midpoint of a concentration-inhibition curve.

For the compound `CC[C@H](C)[C@H]1C(=O)N2CCC[C@H]2C(=O)O[C@H](C(C)(C)C)C[C@@H](C)C/C=C/C2=N[C@@H](CCC(=O)N[C@@H](Cc3ccc(OC)cc3)C(=O)N(C)[C@@H](C)C(=O)N1C)CS2` [APRATOXIN E], the IC50 is 72 nM in the experiment with HeLa, 59 nM in the experiment on U2OS and 21 nM in the experiment on HT-29.

Turning to `CC(=O)O[C@H]1C(=O)[C@@]2(C)[C@H]([C@H](OC(=O)c3ccccc3)[C@]3(O)C[C@H](OC(=O)[C@H](O)[C@@H](NC(=O)c4ccccc4)c4ccccc4)C(C)=C1C3(C)C)[C@]1(OC(C)=O)CO[C@@H]1C[C@@H]2O` [PACLITAXEL], the IC50 in the experiment on HeLa was found to be 1.5 nM; in the experiment on U2OS it was 24 nM; in the experiment on HT-29, 1.9 nM.

Consider `Cc1c2oc3c(C)ccc(C(=O)N[C@@H]4C(=O)N[C@H](C(C)C)C(=O)N5CCC[C@H]5C(=O)N(C)CC(=O)N(C)[C@@H](C(C)C)C(=O)O[C@@H]4C)c3nc-2c(C(=O)N[C@@H]2C(=O)N[C@H](C(C)C)C(=O)N3CCC[C@H]3C(=O)N(C)CC(=O)N(C)[C@@H](C(C)C)C(=O)O[C@@H]2C)c(N)c1=O` [DACTINOMYCIN] (I: T[dV]P[Sar][NMeV] / II: T[dV]P[Sar][NMeV]; ester I:1-I:C, II:1-II:C; linker I:N-II:N via Actinocin(1to9)), for which the half-inhibitory concentration (IC50) turned out to be 0.4 nM with HeLa, 3.2 nM in the experiment with U2OS and 2.9 nM in the experiment with HT-29.

With `CC[C@H](C)[C@H]1C(=O)N2CCC[C@H]2C(=O)O[C@H](C(C)(C)C)C[C@@H](C)C[C@H](O)[C@H](C)C2=N[C@@H](/C=C(\C)C(=O)N[C@@H](Cc3ccc(OC)cc3)C(=O)N(C)[C@@H](C)C(=O)N1C)CS2` [APRATOXIN A], the IC50 in the experiment on HeLa is 10 nM; with U2OS, 10 nM; with HT-29, 1.4 nM.

For the compound `CC[C@H](C)[C@H]1C(=O)N2CCC[C@H]2C(=O)O[C@H](C(C)(C)C)C[C@@H](C)C/C=C(\C)C2=N[C@@H](/C=C(\C)C(=O)N[C@@H](Cc3ccc(OC)cc3)C(=O)N(C)[C@@H](C)C(=O)N1C)CS2` [E-DEHYDROAPRATOXIN A], the IC50 with HeLa is 121 nM; in the experiment on U2OS, 160 nM; in the experiment on HT-29, 41 nM.
